Results reported in ChEMBL document CHEMBL4373710, “DNA Structural Alteration Leading to Antibacterial Properties of 6-Nitroquinoxaline Derivatives” (J Med Chem, 2019).
Values after ≈ are worked out from the molar mass of the structure shown. Active and inactive are the calls of the source. The rule behind the calls is not given here.

Experiments:
[1] = tested on: Pseudarthrobacter chlorophenolicus; experiment: Binding affinity to Arthrobacter chlorophenolicus DNA assessed as appearance of induced CD up to 60 uM by circular dichroism method
Procedure, shortened: (§1)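 Genomic DNA isolated from overnight cultures of each strain. Titrated with compound from 15 to 60 µM in a 10 mm quartz cuvette. CD spectra recorded from 230 to 500 nm at 100 nm/min; ellipticity followed at 320 nm.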

Staphylococcus aureus [2] = experiment: Induction of morphological changes in Staphylococcus aureus assessed as increase in changed population measured after 2 hrs by flow cytometric analysis; assay type: functional, organism-based
Staphylococcus aureus [3] = experiment: Induction of morphological changes in Staphylococcus aureus assessed as change in microbe length at 3.5 uM by atomic force microscopic analysis (reference value: 1.37 +/- 0.09 micrometer); assay type: functional
Staphylococcus aureus [4] = experiment: Inhibition of DNA synthesis in Staphylococcus aureus assessed as reduction in [3H]-thymidine incorporation at 3.5 to 5 uM measured after 30 mins by scintillation counting analysis; assay type: functional, organism-based
Procedure, shortened: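 Log-phase S. aureus (10^5–10^6 CFU/mL) incubated with 3.5 or 5 µM, then pulsed 30 min with 3H-thymidine (1 µCi/well); cells harvested and counted by liquid scintillation. 5-fluorouracil (2 µM) as positive control.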

DNA [5] = experiment: Binding affinity to DNA isolated from HEK293 cells assessed as change in B-DNA structure at 15 to 180 uM by circular dichroism method; assay type: ADME, cell-free; conditions: human, hek293, 180 µM
DNA [6] = experiment: Binding affinity to Staphylococcus aureus DNA assessed as appearance of induced CD up to 60 uM by circular dichroism method; assay type: nucleic-acid assay; procedure, shortened: as §1
DNA [7] = experiment: Inhibition of ethidium bromide binding to Staphylococcus aureus DNA at pH 6 to 8 by fluorescence assay; assay type: nucleic-acid assay
Procedure, shortened: (§2)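 S. aureus genomic DNA (10 µM) with EtBr (5 µM) in 10 mM NaP pH 7, 10 mM NaCl and 1% DMSO, at 25 and 37 °C. Titrated with compound from 2.5 to 100 µM. Excitation 480 nm, emission scanned 520–700 nm, corrected for inner filter. Stern–Volmer analysis, triplicates. Variants: pH 6–8, or NaCl raised to 50 and 200 mM.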

DNA [8] = experiment: Binding affinity to Escherichia coli pBR322 DNA assessed as DNA unwinding at 0.5:1 to 1.5:1 compound to DNA ratio by atomic force microscopic analysis; assay type: nucleic-acid assay
Procedure, shortened: (§3)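 Supercoiled pBR322 plasmid treated with compound at [compound]:[DNA bp] ratios of 0.5:1, 1:1, 1.5:1, 2:1 and 3:1. Imaged by atomic force microscopy, with DNA height measured and compared against untreated plasmid.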

Pseudomonas aeruginosa = experiment: Antibacterial activity against Pseudomonas aeruginosa MTCC1688 by broth microdilution assay; assay type: functional
Procedure, shortened: (§4)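 Broth microdilution per CLSI; 5×10^5 cfu/mL bacteria in LB broth; compounds from DMSO stocks, final DMSO under 0.6%, with DMSO control. Plates incubated at the strain's recommended growth temperature and time; growth read as OD600.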

Calf thymus DNA [9] = experiment: Binding affinity to calf thymus DNA by isothermal titration calorimetric analysis; assay type: nucleic-acid assay; conditions: Bos taurus
Staphylococcus aureus [10] = experiment: Induction of morphological changes in Staphylococcus aureus assessed as unchanged population at 5 uM measured after 2 hrs by flow cytometric analysis (reference value: 90.4%); assay type: functional
Staphylococcus aureus [11] = experiment: Induction of morphological changes in Staphylococcus aureus at 3.5 uM measured after 6 hrs by acridine orange dye based confocal laser scanning fluorescence microscopic analysis; assay type: functional, organism-based
Procedure, shortened: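 S. aureus with 3.5 µM for 6 h at 37°C; fixed in paraformaldehyde, permeabilised with 0.2% Triton X-100 and lysostaphin 0.05 mg/mL; stained with acridine orange 3 µM for 5 min at 37°C; confocal imaging at 60X.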

Staphylococcus aureus [12] = experiment: Disruption of cell membrane in Staphylococcus aureus assessed as accumulation of propidium iodide positive cells at 3.5 uM by flow cytometric analysis (reference value: 1.7%); assay type: functional
[13] = tested on: Poly(dG-dC)oligonucleotide; experiment: Binding affinity to poly(dG-dC) DNA (unknown origin) assessed as appearance of induced CD by circular dichroism method; assay type: nucleic-acid assay
Procedure, shortened: (§5)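 Poly(dA-dT)·poly(dA-dT) or poly(dG-dC)·poly(dG-dC) held at 10 µM. Titrated with compound from 20 to 60 µM and followed by circular dichroism for change in the B-DNA band and appearance of induced CD.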

DNA [14] = experiment: Binding affinity to Escherichia coli pBR322 DNA assessed as transition of local to global DNA at 2:1 to 3:1 compound to DNA ratio by atomic force microscopic analysis; assay type: nucleic-acid assay; procedure, shortened: as §3
Calf thymus DNA [15] = experiment: Binding affinity to calf thymus DNA assessed as change in B-DNA structure at 265 nm by circular dichroism method; assay type: nucleic-acid assay; conditions: Bos taurus
Staphylococcus aureus [16] = experiment: Induction of morphological changes in Staphylococcus aureus assessed as unchanged population at 3.5 uM measured after 2 hrs by flow cytometric analysis (reference value: 90.4%); assay type: functional
[17] = tested on: Staphylococcus epidermidis; experiment: Disruption of preformed biofilm in Staphylococcus epidermidis up to 4 times MIC measured after 12 hrs by crystal violet staining based light microscopic analysis; assay type: functional, organism-based
Procedure, shortened: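 Planktonic cells washed off; 1% crystal violet 10 min, solubilised in 30% acetic acid, A550 read; wells also imaged at 20X by light microscopy.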

DNA [18] = experiment: Binding affinity to Staphylococcus aureus DNA assessed as DNA condensation at 3:1 compound to DNA ratio by atomic force microscopic analysis; assay type: nucleic-acid assay
Procedure, shortened: (§6)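 Isolated S. aureus genomic DNA (2.8 Mbp) treated with compound at increasing [compound]:[DNA bp] ratios, up to 3:1. Imaged by atomic force microscopy against untreated DNA.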

DNA [19] = experiment: Induction of DNA condensation in Staphylococcus aureus assessed as nucleoid shrinkage at 10 uM after 1 hr by DAPI staining-based confocal laser scanning fluorescence microscopic analysis; assay type: nucleic-acid assay
Procedure, shortened: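 S. aureus grown 6 h at 37 °C, washed into PBS and exposed to 10 µM compound or 0.5% DMSO for 1 h at 37 °C with shaking. Fixed in paraformaldehyde for 30 min at 4 °C, then DAPI-stained for 5 min. Nucleoid and cell areas measured from phase contrast/DAPI images; N/C ratio from 35 cells over three independent experiments, mean ± SD.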

[20] = tested on: Poly(dA-dT)oligonucleotide; experiment: Binding affinity to poly(dA-dT) DNA (unknown origin) assessed as appearance of induced CD up to 6:1 compound to DNA ratio by circular dichroism method; assay type: nucleic-acid assay; procedure, shortened: as §5
[21] = Antibacterial activity against Arthrobacter chlorophenolicus A6MTCC3706 by broth microdilution assay; assay type: functional; conditions: Pseudarthrobacter chlorophenolicus; procedure, shortened: as §4
DNA [22] = experiment: Inhibition of ethidium bromide binding to Staphylococcus aureus DNA in presence of 10 to 200 mM NaCl by fluorescence assay; assay type: nucleic-acid assay; procedure, shortened: as §2
Staphylococcus aureus [23] = experiment: Induction of DNA breaks in Staphylococcus aureus at 3.5 uM by TUNEL staining based confocal laser scanning fluorescence microscopic analysis; assay type: functional, organism-based
Procedure, shortened: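 S. aureus treated with 3.5 µM or 0.5% DMSO; pelleted, fixed in 16% paraformaldehyde 30 min at 4°C, permeabilised with 0.2% Triton X-100 plus lysostaphin 0.05 mg/mL; TdT tailing with fluorescent nucleotides 60 min at 37°C, stopped with 2X SSC; confocal imaging with fluorescein filter.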

DNA [24] = experiment: Binding affinity to Staphylococcus aureus DNA assessed as formation of DNA superstructure at 1:1 to 3:1 compound to DNA ratio by atomic force microscopic analysis; assay type: nucleic-acid assay; procedure, shortened: as §6
Staphylococcus aureus [25] = experiment: Disruption of cell membrane in Staphylococcus aureus assessed as accumulation of propidium iodide negative cells at 5 uM by flow cytometric analysis (reference value: 98.2%); assay type: functional

Question: What does the source list for CN(C)CCCNc1nc2cc([N+](=O)[O-])ccc2nc1NCc1ccc(C(F)(F)F)cc1?
Answer: Activity [1]: Active; Activity (Staphylococcus aureus [2]): Dose-dependent effect; Activity (Staphylococcus aureus [3]): 2.3 um; inhibition (Staphylococcus aureus [4]): Active; Activity (DNA [5]): Active; Activity (DNA [6]): Active; inhibition (DNA [7]): Active; Activity (DNA [8]): Active; MIC (Pseudomonas aeruginosa): 6.73 µg/mL (≈ 15 µM); Ka (Calf thymus DNA [9]): 2.27 ×10⁴ /M; Activity (Staphylococcus aureus [10]): 82.4%; Activity (Staphylococcus aureus [11]): Active; Activity (Staphylococcus aureus [12]): 7.96%; Activity [13]: Dose-dependent effect; Activity (DNA [14]): Active; Activity (Calf thymus DNA [15]): Dose-dependent effect; Activity (Staphylococcus aureus [16]): 86.3%; Activity [17]: Active; Activity (DNA [18]): Active; Activity (DNA [19]): Active; Activity [20]: inactive; MIC [21]: 0.897 µg/mL (≈ 2 µM); inhibition (DNA [22]): Active; Activity (Staphylococcus aureus [23]): Active; Activity (DNA [24]): Active; Activity (Staphylococcus aureus [25]): 79%
